Laboratory results taken from ChEMBL document CHEMBL2146480, “Discovery of Phenylaminopyridine Derivatives as Novel HIV-1 Non-nucleoside Reverse Transcriptase Inhibitors” (ACS Med Chem Lett, 2012).
pEC50, pIC50: −log10 of the molar value. Values after ≈ are worked out from the molar mass of the structure shown.

How the values were obtained:
[1] = Solubility of the compound in distilled water at pH 7.4; assay type: physicochemical
[2] = Cytotoxicity against human CEM174 cells assessed as cell viability; assay type: cell-based
Procedure, shortened: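 Values are geometric means of two determinations, each within 25% of the mean.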

[3] = biological target: Human immunodeficiency virus type 1 reverse transcriptase (Human immunodeficiency virus 1, UniProt Q72547); assay: Inhibition of RNA-dependent DNA polymerase activity of wild type N-terminal His6x-tagged HIV 1 reverse transcriptase p66/p51 expressed in Escherichia coli (DE3) rosetta cells preincubated for 30 mins by SPA assay
[4] = system: Human immunodeficiency virus 1; assay: Resistant ratio of IC50 for HIV 1 reverse transcriptase Y181C mutant to IC50 for wild type HIV 1 reverse transcriptase
Procedure, shortened: (§1)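 Fold resistance is IC50 against the mutant RT divided by IC50 against wild-type RT. Both IC50s come from the RNA-dependent DNA polymerase inhibition assay, each taken as the geometric mean of two determinations.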

[5] = biological target: Human immunodeficiency virus type 1 reverse transcriptase (Human immunodeficiency virus 1, UniProt Q72547, Y181C); assay: Inhibition of RNA-dependent DNA polymerase activity of N-terminal His6x-tagged HIV 1 reverse transcriptase Y181C mutant expressed in Escherichia coli (DE3) rosetta cells preincubated for 30 mins by SPA assay
[6] = biological target: Voltage-gated inwardly rectifying potassium channel KCNH2 (Homo sapiens, UniProt Q12809); assay: Inhibition of recombinant human ERG channel IKr expressed in CHO cells by patch clamp assay
Voltage-gated inwardly rectifying potassium channel KCNH2, sequence (Q12809 whole entry): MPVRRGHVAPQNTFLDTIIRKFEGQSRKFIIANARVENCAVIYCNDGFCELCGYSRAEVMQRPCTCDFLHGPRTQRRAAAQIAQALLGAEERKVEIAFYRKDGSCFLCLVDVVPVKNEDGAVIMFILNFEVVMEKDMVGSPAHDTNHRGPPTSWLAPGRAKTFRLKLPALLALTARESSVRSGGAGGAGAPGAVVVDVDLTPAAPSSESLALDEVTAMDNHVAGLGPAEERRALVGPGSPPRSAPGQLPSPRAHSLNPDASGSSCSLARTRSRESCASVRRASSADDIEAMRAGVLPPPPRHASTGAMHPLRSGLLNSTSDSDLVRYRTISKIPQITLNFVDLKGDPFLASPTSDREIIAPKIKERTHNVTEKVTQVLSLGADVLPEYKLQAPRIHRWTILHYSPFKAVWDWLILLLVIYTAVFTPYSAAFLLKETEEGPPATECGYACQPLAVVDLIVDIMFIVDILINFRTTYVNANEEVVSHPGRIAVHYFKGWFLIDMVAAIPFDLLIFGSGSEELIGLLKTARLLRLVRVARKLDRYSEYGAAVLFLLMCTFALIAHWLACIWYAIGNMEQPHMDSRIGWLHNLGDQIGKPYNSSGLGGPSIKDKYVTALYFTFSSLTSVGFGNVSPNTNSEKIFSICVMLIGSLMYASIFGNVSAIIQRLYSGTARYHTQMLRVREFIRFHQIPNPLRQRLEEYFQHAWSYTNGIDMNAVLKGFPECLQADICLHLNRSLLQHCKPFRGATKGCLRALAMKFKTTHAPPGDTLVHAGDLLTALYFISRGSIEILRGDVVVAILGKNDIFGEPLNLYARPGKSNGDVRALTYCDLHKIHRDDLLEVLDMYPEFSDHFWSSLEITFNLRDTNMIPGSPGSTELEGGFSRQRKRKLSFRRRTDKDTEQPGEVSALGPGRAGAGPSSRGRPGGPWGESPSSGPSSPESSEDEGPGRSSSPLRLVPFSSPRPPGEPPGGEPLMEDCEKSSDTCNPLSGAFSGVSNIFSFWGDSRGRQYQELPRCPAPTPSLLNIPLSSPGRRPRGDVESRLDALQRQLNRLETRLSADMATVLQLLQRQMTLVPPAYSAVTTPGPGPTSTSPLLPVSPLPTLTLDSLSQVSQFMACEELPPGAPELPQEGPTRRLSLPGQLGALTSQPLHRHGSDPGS

[7] = biological target: Human immunodeficiency virus type 1 reverse transcriptase (Human immunodeficiency virus 1, UniProt Q72547, K103N); assay: Inhibition of RNA-dependent DNA polymerase activity of N-terminal His6x-tagged HIV 1 reverse transcriptase K103N mutant expressed in Escherichia coli (DE3) rosetta cells preincubated for 30 mins by SPA assay
[8] = system: Human immunodeficiency virus type 1 reverse transcriptase (Human immunodeficiency virus 1), Q72547 [UNDEFINED MUTATION]; assay: Resistant ratio of IC50 for HIV 1 reverse transcriptase K103N mutant to IC50 for wild type HIV 1 reverse transcriptase; procedure, shortened: as §1
[9] = Solubility of the compound in distilled water at pH 2.1; assay type: physicochemical
[10] = system: Human immunodeficiency virus 1; assay: Antiviral activity against wild type HIV1 LAI infected in human CEM174 cells assessed as inhibition of viral replication preincubated for 1 hr prior to viral infection measured after 5 days; assay type: functional, organism-based; settings: Human immunodeficiency virus 1, LAI
[11] = Solubility of the compound in distilled water; assay type: physicochemical
Procedure, shortened: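 Solubility was measured on the HCl salt in distilled water.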

[12] = Half life in rat at 1.19 mg/kg, iv and 10.9 mg/kg, po; assay type: ADME, organism-based; settings: in vivo
Procedure, shortened: (§2)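 The iv and po formulation was 1.0 mg/mL in 40% PEG. Vd, AUCpo, F, clearance and t1/2 were derived.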

[13] = Volume of distribution in rat at 1.19 mg/kg, iv and 10.9 mg/kg, po; assay type: ADME, organism-based; settings: in vivo; procedure, shortened: as §2
[14] = AUC in rat at 10.9 mg/kg, po; assay type: ADME, organism-based; set-up: dose 10.9 mg/kg, route oral; settings: plasma; procedure, shortened: as §2
[15] = Oral bioavailability in rat at 10.9 mg/kg; assay type: ADME, organism-based; settings: in vivo; procedure, shortened: as §2
[16] = Clearance in rat at 1.19 mg/kg, iv and 10.9 mg/kg, po; assay type: ADME, organism-based; settings: in vivo; procedure, shortened: as §2
[17] = Half life in rat at 0.94 mg/kg, iv and 9.44 mg/kg, po; assay type: ADME, organism-based; settings: in vivo
Procedure, shortened: (§3)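 Rats given a single iv dose of 0.94 mg/kg and a single oral dose of 9.44 mg/kg. Both iv and po formulations were 1.0 mg/mL in 20% HP-β-CD. Vd, oral AUC, F, clearance and t1/2 were derived from plasma exposure.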

[18] = Induction of CYP3A4 mRNA expression in human Fa2N-4 cells up to 10 uM after 24 hrs; assay type: ADME, cell-based; settings: fa2n-4, 24 h
[19] = Volume of distribution in rat at 0.94 mg/kg, iv and 9.44 mg/kg, po; assay type: ADME, organism-based; settings: in vivo; procedure, shortened: as §3
[20] = AUC in rat 9.44 mg/kg, po; assay type: ADME, organism-based; set-up: dose 9.44 mg/kg, route oral; settings: plasma; procedure, shortened: as §3
[21] = Clearance in rat at 0.94 mg/kg, iv and 9.44 mg/kg, po; assay type: ADME, organism-based; settings: in vivo; procedure, shortened: as §3
[22] = Oral bioavailability in rat at 9.44 mg/kg; assay type: ADME, organism-based; settings: in vivo; procedure, shortened: as §3
[23] = Half life in rat at 1.10 mg/kg, iv and 10.7 mg/kg, po; assay type: ADME, organism-based; settings: in vivo
Procedure, shortened: (§4)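 Both routes were formulated at 1.0 mg/mL in 50% PEG. Parameters reported are Vd, AUCpo, oral bioavailability, clearance and half-life.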

[24] = Oral bioavailability in rat at 10.7 mg/kg; assay type: ADME, organism-based; settings: in vivo; procedure, shortened: as §4
[25] = Clearance in rat at 1.10 mg/kg, iv and 10.7 mg/kg, po; assay type: ADME, organism-based; settings: in vivo, 1.1 mg/kg; procedure, shortened: as §4
[26] = Volume of distribution in rat at 1.10 mg/kg, iv and 10.7 mg/kg, po; assay type: ADME, organism-based; settings: in vivo, 1.1 mg/kg; procedure, shortened: as §4
[27] = AUC in rat at 10.7 mg/kg, po; assay type: ADME, organism-based; set-up: dose 10.7 mg/kg, route oral; settings: plasma; procedure, shortened: as §4

Cc1cc(C#N)ccc1-c1ccnc(NCc2cc(-c3ccccn3)[nH]n2)c1
solubility [1]: 0.71 µM (≈ 0.26 µg/mL) | CC50 [2]: > 10000 nM | pIC50 [3]: 8.00 | Ratio IC50 [4]: 8.4 | pIC50 [5]: 7.08 | pIC50 [6]: 5.96 | pIC50 [7]: 6.87 | Ratio IC50 [8]: 13 | solubility [9]: > 545 µM | pEC50 [10]: 8.44

c1ccc(-c2cc(CNc3nncc(-c4cccc5ccccc45)n3)n[nH]2)cc1
CC50 [2]: > 10000 nM | pEC50 [10]: 6.58

Cc1cc(C#N)ccc1-c1ccnc(NCc2cc(-c3ccccc3)[nH]n2)c1
CC50 [2]: > 10000 nM | pEC50 [10]: 9.10

Cc1cccc(C)c1-c1cnnc(NCc2cc(-c3ccccc3)[nH]n2)n1
CC50 [2]: > 10000 nM | pEC50 [10]: 8.49

Cc1ccccc1-c1ccnc(NCc2cc(-c3ccccc3)[nH]n2)n1
CC50 [2]: > 10000 nM | pEC50 [10]: 6.44

Cc1cccc(-c2cnnc(NCc3cc(-c4ccccc4)[nH]n3)n2)c1
CC50 [2]: > 10000 nM | pEC50 [10]: 5.64

c1ccc(-c2cnnc(NCc3cc(-c4ccccc4)[nH]n3)n2)cc1
CC50 [2]: > 10000 nM | pEC50 [10]: 5.89

Cc1cc(C#N)ccc1-c1ccnc(NCc2n[nH]c3nc(F)ccc23)c1
solubility [1]: 1.8 µM (≈ 0.645 µg/mL) | CC50 [2]: > 10000 nM | pIC50 [3]: 8.72 | pIC50 [5]: 8.11 | pIC50 [7]: 8.00 | pEC50 [10]: 9.46

Cc1cc(C#N)ccc1-c1ccnc(NCc2n[nH]c(-c3ccccn3)c2Cl)c1.Cl
solubility [11]: 100 µM

Cc1ccccc1-c1cnnc(NCc2cc(-c3ccccc3)[nH]n2)n1
CC50 [2]: > 10000 nM | pEC50 [10]: 6.91

Cc1cc(C#N)ccc1-c1ccnc(NCc2n[nH]c(-c3ccccc3)c2Cl)c1
half-life [12]: 3.1 h | Vd [13]: 2.08 L/kg | solubility [1]: 2.1 µM (≈ 0.84 µg/mL) | AUC [14]: 34 µM·h | bioavailability [15]: 71% | CC50 [2]: > 10000 nM | pIC50 [3]: 8.29 | clearance [16]: 8.7 mL/min/kg | pIC50 [5]: 8.20 | pIC50 [7]: 7.96 | solubility [9]: 45 µM (≈ 18 µg/mL) | pEC50 [10]: 8.17

Cc1ccccc1-c1cccc(NCc2cc(-c3ccccc3)[nH]n2)n1
CC50 [2]: > 10000 nM | pEC50 [10]: < 5.00

Cc1cc(C#N)ccc1-c1ccnc(NCc2n[nH]c(-c3ccccn3)c2Cl)c1
half-life [17]: 2 h | Activity [18]: Not Active | solubility [1]: 1.1 µM (≈ 0.441 µg/mL) | CC50 [2]: > 10000 nM | Vd [19]: 1.1 L/kg | pIC50 [3]: 8.52 | AUC [20]: 67 µM·h | clearance [21]: 8.2 mL/min/kg | pIC50 [5]: 8.10 | pIC50 [7]: 7.80 | bioavailability [22]: 127% | solubility [9]: 132 µM (≈ 52.9 µg/mL) | pEC50 [10]: 9.70

Cc1cc(C#N)ccc1-c1ccnc(NCc2n[nH]c3ncccc23)c1
solubility [1]: 3.7 µM (≈ 1.26 µg/mL) | CC50 [2]: > 10000 nM | pIC50 [3]: 8.92 | pIC50 [5]: 8.25 | pIC50 [7]: 8.00 | solubility [9]: > 881 µM | pEC50 [10]: 8.96

Cc1cc(C#N)ccc1-c1ccnc(NCc2n[nH]c3nc(N)ccc23)c1
half-life [23]: 2.5 h | bioavailability [24]: 72% | solubility [1]: 0.34 µM (≈ 0.121 µg/mL) | CC50 [2]: > 10000 nM | pIC50 [3]: 8.23 | clearance [25]: 14 mL/min/kg | Vd [26]: 1.26 L/kg | pIC50 [5]: 7.80 | AUC [27]: 20 µM·h | pIC50 [7]: 7.44 | solubility [9]: > 884 µM | pEC50 [10]: 8.72

Cc1ccc(-c2cnnc(NCc3cc(-c4ccccc4)[nH]n3)n2)cc1
CC50 [2]: > 10000 nM | pEC50 [10]: < 5.00

N#Cc1cc(Cl)cc(Oc2cc(OCc3n[nH]c4nc(N)ccc34)ccc2Cl)c1
CC50 [2]: > 10000 nM

Cc1cc(C#N)ccc1-c1cnnc(NCc2cc(-c3ccccc3)[nH]n2)n1
CC50 [2]: > 10000 nM | pEC50 [10]: 8.77

Cc1ccnc2c1NC(=O)c1cccnc1N2C1CC1 [NEVIRAPINE]
CC50 [2]: > 10000 nM | pEC50 [10]: 6.82

Cc1ccccc1-c1cncc(NCc2cc(-c3ccccc3)[nH]n2)c1
CC50 [2]: > 10000 nM | pEC50 [10]: 5.92

Cc1ccccc1-c1cccc(NCc2cc(-c3ccccc3)[nH]n2)c1
CC50 [2]: > 10000 nM | pEC50 [10]: 5.66

Cc1cc(C#N)ccc1-c1ccnc(NCc2n[nH]c3nc(N)ccc23)c1.Cl
solubility [11]: > 4220 µM

Cc1cc(C#N)ccc1-c1ccnc(NCc2cc(-c3ccccc3)[nH]n2)n1
CC50 [2]: > 10000 nM | pEC50 [10]: 8.37

Cc1cc(C#N)ccc1-c1cncc(NCc2cc(-c3ccccc3)[nH]n2)c1
CC50 [2]: > 10000 nM | pEC50 [10]: 7.80

Cc1ccccc1-c1cncc(NCc2cc(-c3ccccc3)[nH]n2)n1
CC50 [2]: > 10000 nM | pEC50 [10]: 6.04

Cc1ccccc1-c1ccnc(NCc2cc(-c3ccccc3)[nH]n2)c1
CC50 [2]: > 10000 nM | pEC50 [10]: 6.83
